MrgX1 antagonist – antagonists of human MrgX1 receptor, primary screen, HEK293 cells, Fluo-4 calcium flux | Mas-related G-protein coupled receptor member X1 (Homo sapiens), Q96LB2 | B-score at 10 µM | AID 588676, 2011 | BAM8-22 antagonism; hits give low values | 1.3% of 310,000 active;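 active = calcium-response B-score plate-corrected more than 3 library SD below zero, starting fluorescence within 5 deviations, no agonist response on first addition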;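 also: peak minus trough fluorescence over baseline after final BAM8-22 challenge near maximal dose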
Target sequence (Q96LB2 whole entry, looked up): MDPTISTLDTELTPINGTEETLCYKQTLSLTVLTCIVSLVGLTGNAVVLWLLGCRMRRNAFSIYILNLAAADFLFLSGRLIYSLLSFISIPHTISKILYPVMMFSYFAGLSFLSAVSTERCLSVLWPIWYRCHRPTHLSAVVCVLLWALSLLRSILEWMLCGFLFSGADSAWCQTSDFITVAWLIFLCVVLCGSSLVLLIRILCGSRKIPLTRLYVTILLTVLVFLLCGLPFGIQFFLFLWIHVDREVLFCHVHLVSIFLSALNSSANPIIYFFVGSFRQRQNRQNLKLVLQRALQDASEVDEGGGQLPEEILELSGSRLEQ
MrgX1 PAM – positive allosteric modulators of MrgX1, primary screen, HEK293 cells, Fluo-4 calcium flux | FDSS; hits give high values | B-score at 10 µM | 0.63% of 310,000 active;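 active = plate-corrected calcium response at least 3 library SD above typical, normal starting fluorescence, not activating the receptor alone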;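 also: compound read alongside a low EC10 to EC30 dose of BAM8-22 agonist; peak minus trough fluorescence over baseline measured at the second addition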
RGS4 pot – RGS4 potentiators or activators, primary screen, cell-based, HEK293 M3R inducible RGS4, calcium flux; carbachol calcium flux Fluo4; hits give low values; B-score at 10 µM; 0.92% of 310,000 active;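 active = B-score of the integrated calcium signal more than 4 SD below the library mean, with starting fluorescence not abnormally high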;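 also: negative B-score means reduced calcium response which marks RGS4 activation or potentiation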
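Assay system: Inducible-RGS4 HEK293 cells carrying M3 receptor | Schedule: Compound preincubation 20 min at room temperature before agonist | Signal: Kinetic calcium fluorescence imaging with Fluo4-AM dye, 2 µM | Read-out basis: B score from integrated fluorescence ratio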
RGS4 block – RGS4 inhibitors, primary screen, cell-based, HEK293 M3R inducible RGS4, calcium flux. 0.45% of 310,000 active. Fluo-4 calcium flux; hits give high values; triggered by carbachol at its EC20. Regulator of G-protein signaling 4 (Homo sapiens), P49798. B-score at 10 µM. AID 463165, 2010;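 active = B-score, a plate-corrected calcium signal, over three deviations above library mean, with baseline fluorescence within five deviations of library mean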;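 also: RGS4 expression induced by doxycycline in cells with stable M3 receptor; B-score is computed from the integrated fluorescence ratio over baseline after carbachol; higher B-score means a larger calcium signal and so more RGS4 inhibition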
Target sequence (P49798 whole entry, looked up): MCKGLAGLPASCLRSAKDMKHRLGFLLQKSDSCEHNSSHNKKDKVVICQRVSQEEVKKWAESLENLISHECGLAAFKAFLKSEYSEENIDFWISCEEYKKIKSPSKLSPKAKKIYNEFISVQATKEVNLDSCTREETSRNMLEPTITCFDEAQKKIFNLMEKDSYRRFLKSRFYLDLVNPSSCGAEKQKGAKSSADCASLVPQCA
MrgX1 agonist – agonists of human MrgX1 receptor, primary screen, HEK293 cells, Fluo-4 calcium flux; Fluo-4 calcium fluorescence, agonist mode; hits give high values; Mas-related G-protein coupled receptor member X1 (Homo sapiens), Q96LB2; B-score at 10 µM; 0.44% of 310,000 active;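 active = calcium response B-score plate-corrected fluorescence ratio at least 3 library SD, with starting fluorescence B-score inside 5 SD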
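Material: HEK293 cells stably expressing human MrgX1 receptor | Quantity: 15,000 cells per well | Times: Cells plated overnight, dye loaded 0.5 h 37 °C, 0.5 h room temperature | Measured by: Kinetic Fluo-4 NW fluorescence of intracellular calcium | Control set: Positive and negative controls per plate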
RGS4 block valid – enhanced carbachol calcium response, M3R/RGS4 cells, RGS4 inhibitor project, cell-based, validation screen, HEK293 M3R/RGS4, calcium flux; 65% of 1,700 active; calcium response, % at 10 µM; carbachol calcium Fluo-4 fluorescence; carbachol added at its EC20; 0 = buffer wells, 100 = carbachol control; shares compounds with RGS4 block;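 active = duplicate-averaged calcium response above the buffer-only control mean plus 5 SD of those controls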;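 also: integrated fluorescence ratio F max minus min over baseline F0; higher response in RGS4-induced cells means RGS4 inhibition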
RGS4 uninduced – carbachol calcium response in non-induced M3R cells, confirmation, counter-screen for RGS4 inhibitor project, cell-based, HEK293 M3R | AID 493000, 2010 | carbachol calcium Fluo-4; submaximal (EC20) carbachol stimulus; buffer wells 0%, carbachol control wells 100% | shares compounds with RGS4 block | activity (percent), % at 10 µM | 20% of 1,900 active; call rule not given here;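 also: RGS4 induction absent so cells express M3R without RGS4; higher means more calcium signal and flags a non-specific hit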
RGS4 inh ctr2 – second counter-screen for RGS4 inhibitors: non-induced cells without carbachol. shares compounds with RGS4 block. HEK293 M3R/RGS4 non-induced, Fluo-4 calcium, no carbachol; normalised: buffer wells 0%, carbachol wells 100%. 22% of 1,900 active. calcium response (agonist-mode artifact), % at 10 µM;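 active = duplicate-averaged calcium rise in uninduced cells above buffer wells' mean plus 5 SD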
Numbers without * were called inactive; i = inactive; x = no result given. Sampled rows, rich in hits. Any-hit rate of the full collection: about 3.5%.

SMILES | MrgX1 antagonist | MrgX1 PAM | RGS4 pot | RGS4 block | MrgX1 agonist | RGS4 block valid | RGS4 uninduced | RGS4 inh ctr2
CCN(Cc1ccccc1)S(=O)(=O)c1c(C)[nH]c(C)c1C(=O)N1CCCC1 | i | i | i | i | i | x | x | x
Cc1cc(C)cc(SCc2noc(C(=O)NCCN(C)C)c2C(=O)NCCN(C)C)c1 | i | i | i | i | i | x | x | x
O=C(CSc1nc2scc(-c3ccccc3)c2c(=O)[nH]1)NCCc1ccccc1 | i | i | i | i | i | x | x | x
COc1ccccc1N1CCN(C(=O)c2sc3nc(-c4ccc(F)cc4)cn3c2C)CC1 | i | i | i | i | i | x | x | x
CCOC(=O)C1CCN(Cc2nc3ccccc3c(=O)n2-c2ccc(F)cc2)CC1 | i | i | i | 5.4* | i | i | i | i
CCOC(=O)C1CCCN(Cc2cc(=O)oc3cc(C)ccc23)C1 (stereo not drawn) | i | i | i | i | i | i | i | 10%*
CC1CCCCN1Cc1c(O)ccc2c(=O)c(-c3nc4ccccc4s3)c(N)oc12 (stereo not drawn) | i | i | i | 12* | i | 10%* | i | i
CC1=C(CO)C(=O)OC([C@@H](C)C2CC[C@H]3C4C[C@H]5O[C@]56[C@@H](O)C=CC(=O)[C@]6(C)C4CC[C@]23C)C1 (stereo partly drawn) | i | i | i | 13* | i | 32%* | i | i
COC(=O)c1cn(C(=O)/C=C/c2ccc(OC)c(OC)c2)c2ccccc12 | i | i | i | 4.7* | i | i | i | i
COc1ccc(/C=C/C(=O)c2ccc([N+](=O)[O-])o2)cc1OC | i | i | i | i | i | x | i | i
Cc1ccc(NNC(=O)c2ccno2)cc1Cl | i | i | i | i | i | x | x | x
COc1ccc(-c2csc(Nc3ccc(S(=O)(=O)Nc4cc(C)on4)cc3)n2)cc1C | i | i | i | 13* | i | i | 46%* | i
CC(=O)c1cc(CC=C(C)C)c(O)c(CC=C(C)C)c1O | i | i | i | i | i | x | x | x
Cc1cc(=O)[nH]c(Nc2ccc(N(C)C)cc2)n1 | i | i | i | i | i | x | x | x
COc1ccc(-c2csc(NC(=O)c3c(OC)cccc3OC)n2)cc1 | i | i | i | 5.5* | i | 16%* | 30%* | i
Cn1cc(C(C[N+](=O)[O-])c2ccccc2)c2ccccc21 (stereo not drawn) | i | i | i | i | i | x | x | x
CC(C)(CNS(C)(=O)=O)SCc1ccc(Cl)cc1 | i | i | i | i | i | x | x | x
OC(C#CCN1CCCCC1)(c1ccccc1)c1ccccc1 | i | i | i | i | i | x | x | x
CN1C/C(=C/c2ccncc2)C(=O)/C(=C/c2ccncc2)C1 | i | i | i | 21* | i | 80%* | i | i
CCN(C#N)c1nc(NC(C)C)nc(NC(C)(C)C)n1 | i | i | i | 5.1* | i | 7.0%* | i | i
C/C(=C\C(=O)C(F)(F)F)Nc1cc(C)cc(C)c1 | i | i | i | i | i | x | x | x
CC1(C)COC(/C=C/c2ccc([N+](=O)[O-])cc2)=N1 | i | i | i | 5.7* | i | 8.0%* | 29%* | i
O=C(NCc1cccnc1)/C(=C/c1ccccc1)NC(=O)c1ccccc1 | i | i | i | 5.2* | i | i | i | i
Cc1ccc(Cn2c(=N)n(CC(=O)c3ccccc3)c3ccccc32)cc1 | i | i | i | 5.3* | i | 24%* | 34%* | 31%*
OC(C#CCN1CCCCCC1)(c1ccccc1)c1cccnc1 (stereo not drawn) | i | i | i | i | i | x | x | x
SMILES | MrgX1 antagonist | MrgX1 PAM | RGS4 pot | RGS4 block | MrgX1 agonist | RGS4 block valid | RGS4 uninduced | RGS4 inh ctr2
CCOC(=O)CSC1=NC(=O)/C(=C\c2ccc(Cl)cc2)S1 | i | i | i | i | i | i | i | 18%*
O=C1Nc2ccccc2C1=Nc1ccc(F)cc1 | i | i | i | i | i | x | x | x
Cc1ccc(-c2cc(C(=O)O)c3ccccc3n2)c(C)c1 | i | i | i | i | i | x | x | x
CCN1C(=O)[C@@H]2[C@@H](c3ccc(-c4ccc(F)cc4)cc3)N3CCCC[C@@]3(C(=O)OC)[C@@H]2C1=O | i | i | i | i | i | x | x | x
CCOC(=O)c1c(C)n(C)c2ccc(O)c(CN3CCN(C)CC3)c12 | i | i | i | i | i | x | x | x
Cc1c(/C=N/NC(=O)c2cc(=O)[nH]c(=O)[nH]2)c2ccccn2c1C(=O)c1ccccc1 | i | i | i | i | i | x | x | x
Cc1ccc(-c2cc(Cc3ccc(F)cc3)c(=O)[nH]n2)cc1 | i | i | i | i | i | x | x | x
O=C(O)c1ccc2c(=O)n3c(nc2c1)/C(=C/c1ccc(Cl)cc1Cl)CC3 | i | i | i | 19* | i | 24%* | i | i
Cc1cc(S(=O)(=O)Nc2ccc3cn[nH]c3c2)c(C)cc1Cl | i | i | i | 15* | i | 30%* | i | i
Cc1cc(C(C)(C)C)c(O)c(C(C)(C)C)c1 | i | i | i | i | i | x | x | x
O=C(CCN1CCc2ccccc2C1)c1ccc2c(c1)OCCO2 | i | i | i | 6.7* | i | 20%* | i | 14%*
CCOC(=O)N1CCN(CC(O)COc2ccc(C)cc2C(C)(C)C)CC1 (stereo not drawn) | i | i | i | i | i | x | x | x
COc1ccc([N+](=O)[O-])cc1NC(=S)NC(C)=O | i | i | i | i | i | x | x | x
COc1ccc(C)cc1NC(=S)NC12CN3CN(CN(C3)C1)C2 | i | i | i | i | i | x | x | x
COc1ccccc1CN(Cc1cc2cc(C)ccc2[nH]c1=O)Cc1nnnn1Cc1ccco1 | i | i | i | i | i | x | i | i

Screening results deposited in PubChem BioAssay by Johns Hopkins Ion Channel Center.
